Experimental data taken from ChEMBL document CHEMBL4354861, “Re-Evaluating the Mechanism of Action of α,β-Unsaturated Carbonyl DUB Inhibitors b-AP15 and VLX1570: A Paradigmatic Example of Unspecific Protein Cross-linking with Michael Acceptor Motif-Containing Drugs” (J Med Chem, 2020).
Activity calls are given as the source filed them. The rule behind the calls is not given here.

Legend:
HeLa [1] = test: Inhibition of deubiquitinase in human HeLa cell extracts assessed as induction of accumulation of high molecular weight mTOR proteins at 1 uM incubated for 2 hrs by immunoblot analysis; type: cell-free
U2OS = test: Cytotoxicity in human U2OS cells assessed as reduction in cell viability incubated for 72 hrs Cell-titer Glo reagent based assay; type: functional
Method in brief: (§1)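 KMS11 (RPMI, seeded 25,000/well) or U2OS (DMEM, 10,000/well, adhered overnight) given varying concentrations, 72 h, biological triplicates, DMSO and bortezomib controls. CellTiter Glo luminescence; EC50 by dose-response fit.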

Anamorsin (Homo sapiens) [2] = target: Anamorsin (Homo sapiens) (UniProt Q6FI81); test: Inhibition of recombinant purified CIAPIN1 (unknown origin) assessed as accumulation of protein aggregates at 0.1 to 1.6 uM incubated for 1 to 6 hrs by size exclusion chromatography
HeLa [3] = test: Inhibition of deubiquitinase in human HeLa cell extracts assessed as inhibition of HA-Ub-C2Br probe labeling at 1 to 100 uM incubated for 30 mins by immunoblot analysis; type: cell-free
[4] = target: T1, Ubiquitin carboxyl-terminal hydrolase 28 (Homo sapiens) (UniProt Q96RU2); test: Inhibition of USP28 in human HeLa cell extracts assessed as inhibition of HA-Ub-C2Br probe labeling at 1 to 100 uM incubated for 30 mins by immunoblot analysis; type: cell-free
T1 sequence (whole entry): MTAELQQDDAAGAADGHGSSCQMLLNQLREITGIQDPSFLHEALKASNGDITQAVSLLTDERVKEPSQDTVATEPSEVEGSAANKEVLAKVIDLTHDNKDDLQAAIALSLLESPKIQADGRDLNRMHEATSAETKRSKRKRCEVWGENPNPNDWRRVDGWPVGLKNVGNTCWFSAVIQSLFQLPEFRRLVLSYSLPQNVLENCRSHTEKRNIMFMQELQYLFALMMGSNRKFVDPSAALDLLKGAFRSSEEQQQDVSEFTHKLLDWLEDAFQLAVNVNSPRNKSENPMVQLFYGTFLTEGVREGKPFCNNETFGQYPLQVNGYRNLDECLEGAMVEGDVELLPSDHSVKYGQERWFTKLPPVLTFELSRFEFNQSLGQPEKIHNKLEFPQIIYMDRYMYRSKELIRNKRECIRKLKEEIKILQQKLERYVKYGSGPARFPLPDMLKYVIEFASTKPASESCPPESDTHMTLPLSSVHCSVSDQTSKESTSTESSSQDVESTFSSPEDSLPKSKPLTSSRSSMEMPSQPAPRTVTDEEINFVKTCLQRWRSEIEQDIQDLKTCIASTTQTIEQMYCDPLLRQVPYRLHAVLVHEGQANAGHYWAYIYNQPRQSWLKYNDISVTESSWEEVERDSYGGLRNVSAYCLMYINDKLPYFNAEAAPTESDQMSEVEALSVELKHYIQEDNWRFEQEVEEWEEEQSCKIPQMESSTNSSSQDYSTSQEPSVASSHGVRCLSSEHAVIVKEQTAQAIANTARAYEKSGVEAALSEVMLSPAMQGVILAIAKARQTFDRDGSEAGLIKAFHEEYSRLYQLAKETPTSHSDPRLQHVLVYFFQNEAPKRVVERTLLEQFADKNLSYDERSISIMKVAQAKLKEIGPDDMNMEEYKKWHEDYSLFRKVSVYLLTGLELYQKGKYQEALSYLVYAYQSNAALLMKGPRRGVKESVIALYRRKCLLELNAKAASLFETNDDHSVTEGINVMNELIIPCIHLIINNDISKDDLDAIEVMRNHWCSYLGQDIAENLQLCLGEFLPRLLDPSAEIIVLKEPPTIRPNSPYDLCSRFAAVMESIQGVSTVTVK

KMS-11 [5] = test: Cytotoxicity in human KMS11 cells assessed as reduction in cell viability at 1 to 10 uM incubated for 16 hrs in presence of GSH by Alamar blue assay; type: functional, cell-based
Method in brief: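 KMS11 seeded at 80,000/well, treated with 1 or 10 µM compound with or without 1 mM GSH for 16 h, 6 biological replicates. Alamar blue fluorescence read at 560/590 nm, normalised to DMSO control.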

KMS-11 [6] = test: Cytotoxicity in human KMS11 cells assessed as reduction in cell viability incubated for 72 hrs Cell-titer Glo reagent based assay; type: functional; conditions: KMS-11, 72 h; method in brief: as §1
[7] = target: T2, Ubiquitin carboxyl-terminal hydrolase isozyme L5 (Homo sapiens) (UniProt Q9Y5K5); test: Covalent binding affinity to UCH-37 in human U2OS cells at 20 uM using probe-1 by ABPP analysis; type: cell-based
T2 sequence (whole entry): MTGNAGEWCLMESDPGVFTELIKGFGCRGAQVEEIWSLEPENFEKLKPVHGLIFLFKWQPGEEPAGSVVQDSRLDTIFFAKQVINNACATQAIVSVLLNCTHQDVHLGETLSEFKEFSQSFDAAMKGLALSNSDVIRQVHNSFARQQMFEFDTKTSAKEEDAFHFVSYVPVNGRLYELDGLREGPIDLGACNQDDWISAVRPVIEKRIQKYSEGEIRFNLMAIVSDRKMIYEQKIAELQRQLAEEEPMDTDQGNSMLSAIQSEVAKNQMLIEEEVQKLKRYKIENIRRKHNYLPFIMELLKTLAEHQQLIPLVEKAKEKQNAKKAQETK
Method in brief: (§2)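 U2OS cells pre-incubated 30 min with competitor (0, 5 or 20 µM), then 5 µM probe 1 for 1 h, in triplicate. Lysates in Triton/SDS buffer mixed with heavy R10K8-labelled probe-treated spike, CuAAC-tagged, NeutrAvidin-enriched, reduced, alkylated, trypsin-digested overnight at 37 °C, LC-MS/MS. Log2(L/H) ratios median-normalised and expressed relative to the no-inhibitor condition.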

[8] = target: Ubiquitin carboxyl-terminal hydrolase 14 (Homo sapiens) (UniProt P54578); test: Covalent binding affinity to USP14 in human U2OS cells at 20 uM using probe-1 by ABPP analysis; type: cell-based; method in brief: as §2
[9] = target: T1, Ubiquitin carboxyl-terminal hydrolase 28 (Homo sapiens); test: Covalent binding affinity to USP28 in human U2OS cells at 20 uM using probe-1 by ABPP analysis; type: cell-based; method in brief: as §2
Anamorsin (Homo sapiens) [10] = target: Anamorsin (Homo sapiens) (UniProt Q6FI81); test: Covalent binding affinity to CIAPIN1 in human U2OS cells at 20 uM using probe-1 by ABPP analysis; type: cell-based; method in brief: as §2
Anamorsin (Homo sapiens) [11] = target: Anamorsin (Homo sapiens) (UniProt Q6FI81); test: Inhibition of CIAPIN1 in human KMS11 crude cell extracts assessed as induction of formation of high molecular weight complexes with CIAPIN1 at 20 uM incubated for 2 hrs by immunoblot analysis
Anamorsin (Homo sapiens) [12] = target: Anamorsin (Homo sapiens) (UniProt Q6FI81); test: Inhibition of CIAPIN1 in human KMS11 crude cell extracts assessed as induction of formation of high molecular weight complexes with CIAPIN1 at 20 uM incubated for 2 hrs in presence of GSH by immunoblot analysis
Anamorsin (Homo sapiens) [13] = target: Anamorsin (Homo sapiens) (UniProt Q6FI81); test: Inhibition of recombinant purified CIAPIN1 (unknown origin) assessed as increase in high molecular weight CIAPIN1 complexes at 1 to 10 molar equivalent 1 by SDS-PAGE and Coomassie Blue staining based method
Method in brief: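 Recombinant CIAPIN1 (1 mg/mL) incubated with DMSO (0.16%) or compound at 1x, 2x, 5x or 10x molar excess, 30 min at 4 °C. Resolved by SDS-PAGE with Coomassie staining.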

Anamorsin (Homo sapiens) [14] = target: Anamorsin (Homo sapiens) (UniProt Q6FI81); test: Inhibition of recombinant purified CIAPIN1 (unknown origin) assessed as covalent adduct formation at 10 molar equivalents incubated for 2 hrs by electrospray MS analysis
Method in brief: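 His-tagged full-length human CIAPIN1 (AA1-312, C-terminal 7x His/TEV, 27 µM) incubated with 10 molar equivalents of compound (270 µM) in PBS for 2 h at room temperature, then analysed intact by ES-MS.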

Anamorsin (Homo sapiens) [15] = target: Anamorsin (Homo sapiens) (UniProt Q6FI81); test: Inhibition of recombinant purified CIAPIN1 (unknown origin) assessed as disruption of intra-chain disulfide bond in unmodified peptide containing Cys249
Anamorsin (Homo sapiens) [16] = target: Anamorsin (Homo sapiens) (UniProt Q6FI81); test: Inhibition of CIAPIN1 in human KMS11 cells assessed as induction of protein aggregation at 100 nM incubated for 1 hr by immunoblot analysis; type: cell-based
Anamorsin (Homo sapiens) [17] = target: Anamorsin (Homo sapiens) (UniProt Q6FI81); test: Inhibition of CIAPIN1 in human KMS11 cells assessed as induction of high molecular weight complex formation at 100 nM incubated for 6 hrs by immunoblot analysis; type: cell-based
Anamorsin (Homo sapiens) [18] = target: Anamorsin (Homo sapiens) (UniProt Q6FI81); test: Inhibition of CIAPIN1 in human KMS11 cells assessed as deletion of depletion of stable CIAPIN1 levels at 100 nM incubated for 6 hrs by immunoblot analysis; type: cell-based
Anamorsin (Homo sapiens) [19] = target: Anamorsin (Homo sapiens) (UniProt Q6FI81); test: Inhibition of recombinant purified CIAPIN1 (unknown origin) assessed as covalent modification of cysteine residues incubated for 30 mins LC-MS/MS analysis

Sequence of Anamorsin (Homo sapiens) (Q6FI81 whole entry, the tested form may be a part): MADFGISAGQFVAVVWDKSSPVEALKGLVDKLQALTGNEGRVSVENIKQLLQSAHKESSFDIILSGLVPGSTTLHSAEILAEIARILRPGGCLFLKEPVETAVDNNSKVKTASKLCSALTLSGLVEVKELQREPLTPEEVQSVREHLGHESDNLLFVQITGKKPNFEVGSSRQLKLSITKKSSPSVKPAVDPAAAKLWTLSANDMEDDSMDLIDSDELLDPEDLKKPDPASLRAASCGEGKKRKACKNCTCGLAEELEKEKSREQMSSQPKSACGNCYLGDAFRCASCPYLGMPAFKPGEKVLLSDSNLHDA
Sequence of Ubiquitin carboxyl-terminal hydrolase 14 (Homo sapiens) (P54578 whole entry): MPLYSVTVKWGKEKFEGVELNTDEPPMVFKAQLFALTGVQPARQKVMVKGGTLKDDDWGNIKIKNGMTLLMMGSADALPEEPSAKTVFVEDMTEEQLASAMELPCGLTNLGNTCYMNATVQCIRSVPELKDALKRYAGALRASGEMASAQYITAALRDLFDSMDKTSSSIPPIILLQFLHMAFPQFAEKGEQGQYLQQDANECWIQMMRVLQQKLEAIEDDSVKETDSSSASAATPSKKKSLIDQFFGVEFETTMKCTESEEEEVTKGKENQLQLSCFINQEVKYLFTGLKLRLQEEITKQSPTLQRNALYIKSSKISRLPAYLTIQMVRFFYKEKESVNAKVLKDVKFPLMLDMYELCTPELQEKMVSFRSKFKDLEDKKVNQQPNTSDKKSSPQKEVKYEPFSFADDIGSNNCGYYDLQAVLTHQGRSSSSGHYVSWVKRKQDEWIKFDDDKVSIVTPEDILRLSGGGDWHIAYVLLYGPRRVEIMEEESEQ

Row | Structure (SMILES) | inhibition (HeLa [1]) | EC50 (U2OS) [nM] | inhibition (Anamorsin (Homo sapiens) [2]) | inhibition (HeLa [3]) | inhibition [4] | Activity (KMS-11 [5]) | EC50 (KMS-11 [6]) [nM] | Activity [7] | Activity [8] | Activity [9] | Activity (Anamorsin (Homo sapiens) [10]) | inhibition (Anamorsin (Homo sapiens) [11]) | inhibition (Anamorsin (Homo sapiens) [12]) | inhibition (Anamorsin (Homo sapiens) [13]) | inhibition (Anamorsin (Homo sapiens) [14]) | inhibition (Anamorsin (Homo sapiens) [15]) | inhibition (Anamorsin (Homo sapiens) [16]) | inhibition (Anamorsin (Homo sapiens) [17]) | inhibition (Anamorsin (Homo sapiens) [18]) | inhibition (Anamorsin (Homo sapiens) [19])
1 | COc1cc(/C=C/C(=O)CC(=O)/C=C/c2ccc(O)c(OC)c2)ccc1O | Active |  |  |  |  |  |  |  |  |  |  |  |  |  |  |  |  |  |  | 
2 | C=CC(=O)N1CC/C(=C\c2ccc(F)c([N+](=O)[O-])c2)C(=O)/C(=C/c2ccc(F)c([N+](=O)[O-])c2)C1 |  | 98 | Active | Active | Active | inactive | 43 | inactive | inactive | inactive | Active | Active | inactive | Active | Active | Active | Active | Active | Active | Active
3 | C#CCC(=O)N1CC/C(=C\c2ccc(F)c([N+](=O)[O-])c2)C(=O)/C(=C/c2ccc(F)c([N+](=O)[O-])c2)C1 |  | 81 |  |  |  |  | 46 |  |  |  |  |  |  |  |  |  |  |  |  | 
